Laboratory results published in ChEMBL document CHEMBL4359926, “Design, synthesis, and evaluation of potent novel peroxisome proliferator-activated receptor γ indole partial agonists” (Bioorg Med Chem Lett, 2019).
The source made the active and inactive calls. The calls are words filed in the database; no cut-off is given here.

Experiments:
[1] = target: T1, Peroxisome proliferator-activated receptor gamma (Homo sapiens) (UniProt P37231); assay: Potency index, ratio of UHC1 IC50 to compound IC50 for displacement of fluormone PPAR green tracer ligand from recombinant GST-tagged PPARgamma ligand binding domain (unknown origin) incubated for 4 hrs by competitive fluorescence polarization binding assay
T1 sequence (whole entry): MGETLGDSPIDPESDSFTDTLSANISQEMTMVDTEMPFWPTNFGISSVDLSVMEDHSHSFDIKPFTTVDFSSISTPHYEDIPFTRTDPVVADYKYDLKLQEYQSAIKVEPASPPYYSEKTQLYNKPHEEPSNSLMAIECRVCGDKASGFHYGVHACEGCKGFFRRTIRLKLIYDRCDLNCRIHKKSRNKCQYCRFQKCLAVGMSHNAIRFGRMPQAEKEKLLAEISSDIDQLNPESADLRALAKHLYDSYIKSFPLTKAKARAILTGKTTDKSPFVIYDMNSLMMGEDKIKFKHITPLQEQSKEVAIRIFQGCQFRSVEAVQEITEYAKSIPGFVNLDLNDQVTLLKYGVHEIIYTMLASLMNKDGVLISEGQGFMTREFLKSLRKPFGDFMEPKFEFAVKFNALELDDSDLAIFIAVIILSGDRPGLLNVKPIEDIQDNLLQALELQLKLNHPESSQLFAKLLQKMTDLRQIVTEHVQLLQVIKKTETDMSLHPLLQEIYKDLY

[2] = target: T2, Peroxisome proliferator-activated receptor gamma (Homo sapiens, UniProt P37231); assay: Displacement of fluormone PPAR green tracer ligand from recombinant GST-tagged PPARgamma ligand binding domain (unknown origin) incubated for 4 hrs by competitive fluorescence polarization binding assay
T2 sequence (P37231 whole entry): T1 sequence (whole entry)

[3] = target: T3, PPARgamma2 (peroxisome proliferator-activated receptor gamma) (Homo sapiens, UniProt P37231); assay: Transactivation activity at human PPARgamma2 cotransfected with PPRE X3-TK-luc in human HEK293 cells incubated for 24 hrs by luciferase reporter gene assay relative to rosiglitazone; type: cell-based
T3 sequence (P37231 whole entry): T1 sequence (whole entry)
Summary of the method: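 HEK-293 cells grown in DMEM with 4.5 g/liter glucose and 10% bovine calf serum at 37°C, 5% CO₂. Co-transfected with human PPARγ2 plasmid and PPRE X3-TK-luc, then left 16 h. Compounds at 100 to 0.001 μM (10-fold steps), 0.1% DMSO final, for 24 h. Lysate luciferase read by luminescence.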

[4] = target: T4, Peroxisome proliferator-activated receptor gamma (Mus musculus) (UniProt P37238); assay: Partial agonist activity at PPARgamma in mouse 3T3-L1 cells assessed as decrease in PPARgamma S273 phosphorylation by measuring upregulation of adiponectin mRNA expression at 10 uM by qRT-PCR analysis; type: cell-based
T4 sequence (whole entry): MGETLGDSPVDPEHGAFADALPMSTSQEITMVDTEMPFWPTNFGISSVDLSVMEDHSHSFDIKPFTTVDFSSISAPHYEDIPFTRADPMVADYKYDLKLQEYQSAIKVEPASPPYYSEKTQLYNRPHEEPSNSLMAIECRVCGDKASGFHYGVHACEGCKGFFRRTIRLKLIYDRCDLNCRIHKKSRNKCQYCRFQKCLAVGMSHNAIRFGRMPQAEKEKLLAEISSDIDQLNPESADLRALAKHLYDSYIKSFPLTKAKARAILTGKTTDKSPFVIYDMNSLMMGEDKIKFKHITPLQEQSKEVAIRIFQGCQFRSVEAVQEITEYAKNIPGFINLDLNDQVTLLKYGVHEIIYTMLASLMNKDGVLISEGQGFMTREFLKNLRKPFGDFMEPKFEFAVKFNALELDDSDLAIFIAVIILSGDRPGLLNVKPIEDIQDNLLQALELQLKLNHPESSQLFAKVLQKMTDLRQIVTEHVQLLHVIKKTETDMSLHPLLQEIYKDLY

[5] = target: T4, Peroxisome proliferator-activated receptor gamma (Mus musculus); assay: Partial agonist activity at PPARgamma in mouse 3T3-L1 cells assessed as decrease in PPARgamma S273 phosphorylation by measuring upregulation of adipsin mRNA expression at 10 uM by qRT-PCR analysis; type: cell-based
[6] = target: T4, Peroxisome proliferator-activated receptor gamma (Mus musculus); assay: Partial agonist activity at PPARgamma in mouse 3T3L1 cells assessed as decrease in PPARgamma S273 phosphorylation by measuring upregulation of Car3 mRNA expression at 10 uM by qRT-PCR analysis; type: cell-based
[7] = target: T5, Peroxisome proliferator-activated receptor gamma (Mus musculus, UniProt P37238); assay: Induction of PPARgamma-mediated adipogenesis in mouse 3T3L1 cells assessed as upregulation of FABP4 mRNA expression at 10 uM by qRT-PCR analysis; type: cell-based
T5 sequence (P37238 whole entry): T4 sequence (whole entry)
Summary of the method: (§1)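 Confluent 3T3-L1 cells were differentiated in 10% FBS/DMEM with 0.5 mmol/L IBMX, 1 μmol/L dexamethasone and 10 μg/mL insulin plus compounds (10 μM) for 48 h, then 10 μg/mL insulin alone for another 48 h. RNA was extracted and analyzed by qRT-PCR (35 cycles). Relative mRNA was calculated by ΔΔCt normalized to TBP.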

[8] = target: T5, Peroxisome proliferator-activated receptor gamma; assay: Induction of PPARgamma-mediated adipogenesis in mouse 3T3L1 cells assessed as upregulation of Glut4 mRNA expression at 10 uM by qRT-PCR analysis; type: cell-based; summary of the method: as §1
[9] = target: T5, Peroxisome proliferator-activated receptor gamma; assay: Induction of PPARgamma-mediated adipogenesis in mouse 3T3L1 cells assessed as upregulation of LPL mRNA expression at 10 uM by qRT-PCR analysis; type: cell-based; summary of the method: as §1
[10] = target: T4, Peroxisome proliferator-activated receptor gamma (Mus musculus); assay: Partial agonist activity at PPARgamma in mouse 3T3-L1 cells assessed as decrease in PPARgamma S273 phosphorylation at 10 uM preincubated for 24 hrs followed by TNFalpha stimulation for 3 hrs by Western blotting analysis
[11] = target: T5, Peroxisome proliferator-activated receptor gamma; assay: Induction of PPARgamma-mediated adipogenesis in mouse 3T3L1 cells assessed as increase in cell differentiation at 10 uM compound treatment renewed every 2 days and measured on day 7 by Oil-red O staining based assay; settings: 48 h
Summary of the method: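 3T3-L1 cells were induced with DMEM/10% FBS containing 1 μg/ml insulin, 1 μM dexamethasone and 0.5 mM IBMX plus compounds (10 μM) for 48 h. They were then kept in maintenance DMEM/10% FBS with compounds, with medium renewed every 2 days. At day 7 cells were fixed in 4% formaldehyde for 30 min and stained with 0.3% Oil Red O for 1 h at 37 °C. Lipid droplets were viewed by microscopy; DMSO 0.1% final.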

| Structure (SMILES) | IC50 [2] | Ki [2] | Emax at 24 h [3] | also measured |
| --- | --- | --- | --- | --- |
| COc1cc(CNC(=O)c2ccc3c(c2)c(C)c(C)n3Cc2ccc(-c3ccccc3C(=O)O)cc2)ccc1O | 0.017 µM | 0.013 µM | 15% | Ratio IC50 [1]: > 30; Activity [4]: Active; Activity [5]: Active; Activity [6]: Active; Activity [7]: Active; Activity [8]: Active; Activity [9]: Active; inhibition [10]: Active |
| Cc1c(C)n(Cc2ccc(-c3ccccc3C(=O)O)cc2)c2ccc(C(=O)NCc3ccc4c(c3)OCO4)cc12 | 0.015 µM | 0.012 µM | 36% |  |
| Cc1c(C)n(Cc2ccc(-c3ccccc3C(=O)O)cc2)c2ccc(C(=O)NCC3CCNCC3)cc12 | 12.1 µM | 9.46 µM | 11% |  |
| Cc1c(C)n(Cc2ccc(-c3ccccc3C(=O)O)cc2)c2ccc(C(=O)NCc3ccccn3)cc12 | 0.034 µM | 0.027 µM | 15% |  |
| Cc1c(C)n(Cc2ccc(-c3ccccc3C(=O)O)cc2)c2ccc(C(=O)O)cc12 | 4.87 µM | 3.8 µM | 16% |  |
| COc1ccc(OC)c(CNC(=O)c2ccc3c(c2)c(C)c(C)n3Cc2cccc(C(F)(F)F)c2)c1 | 0.048 µM | 0.038 µM | 27% |  |
| Cc1c(C)n(Cc2cccc(C(F)(F)F)c2)c2ccc(C(=O)NCc3ccc4c(c3)OCO4)cc12 | 0.016 µM |  | 32% |  |
| Cc1c(C)n(Cc2ccc(-c3ccccc3C(=O)O)cc2)c2ccc(C(=O)NCc3cccnc3)cc12 | 0.536 µM | 0.44 µM | 45% | inhibition [10]: Active |
| Cc1c(C)n(Cc2ccc(-c3ccccc3C(=O)O)cc2)c2ccc(C(=O)NCc3cccc(OCC(=O)O)c3)cc12 | 0.066 µM | 0.052 µM | 56% |  |
| CN(CCOc1ccc(CC2SC(=O)NC2=O)cc1)c1ccccn1 (configuration not stated) [ROSIGLITAZONE] |  |  |  | Activity [11]: Active; Activity [7]: Active; Activity [8]: Active; Activity [9]: Active; inhibition [10]: Active |
| Cc1c(C)n(Cc2cccc(C(F)(F)F)c2)c2ccc(C(=O)N[C@@H](Cc3ccc(O)cc3)C(=O)O)cc12 | 0.346 µM | 0.27 µM | 44% |  |
| Cc1c(C)n(Cc2ccc(-c3ccccc3C(=O)O)cc2)c2ccc(C(=O)NCc3ccc(S(N)(=O)=O)cc3)cc12 | 0.312 µM | 0.244 µM | 0% |  |
| Cc1c(C)n(Cc2ccc(-c3ccccc3C(=O)O)cc2)c2ccc(C(=O)NC3CCNCC3)cc12 | 41.3 µM | 32.2 µM | 17% |  |
| COc1cc(CNC(=O)c2ccc3c(c2)c(C)c(C)n3Cc2cccc(C(F)(F)F)c2)ccc1O | 0.01 µM |  | 46% |  |
| Cc1c(C)n(Cc2cccc(C(F)(F)F)c2)c2ccc(C(=O)NCc3ccccn3)cc12 | 0.185 µM | 0.144 µM | 59% |  |
| Cc1c(C)n(Cc2ccc(-c3ccccc3C(=O)O)cc2)c2ccc(C(=O)NCCc3ccc(O)cc3)cc12 | 0.048 µM | 0.038 µM | 31% |  |
